A1 inh = caspase 3/7 activation in MEF A1-2A-BIM cells, primary screen, A1 inhibitor project, cell-based, luminescence, HTS; caspase activation, % (concentration not given with the values); AID 2462, 2010; Caspase-Glo 3/7 luminescence, 3 h; percent of clofoctol response, vehicle zero; 330,000 compounds, 0.066% hits;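 active = over half of replicate activation scores above 10%, or exactly half above 10 with the replicate mean above 10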
sPLA2-III inh = human group III sPLA2 inhibitors, primary screen, biochemical, QFRET, BODIPY PC-A2 liposome substrate | QFRET BODIPY PC-A2 liposome hydrolysis, fluorescence | 370,000 compounds, 0.56% hits | Group 3 secretory phospholipase A2 (Homo sapiens), Q9NZ20 | AID 743126, 2013 | inhibition, % at 12.2 µM;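 active = inhibition above mean plus 3 SD of compounds lying within the high and low control bounds, cut at about 19% in these data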
Granule exo inh = LAMP-1 surface exposure blockers, TALL-104 cells – cell-based, flow cytometry, MLPCN library, primary screen; TALL-104 LAMP-1 surface exposure; cells stimulated with thapsigargin and PMA; inhibition, % at 10 µM; 360,000 compounds, 0.66% hits; AID 651702, 2012;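 active = inhibition above about 55%, limit read from the data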
NTR1 agonist = agonists of human NTR1, primary screen, imaging, U2OS cells, beta-arrestin-GFP, high content; Neurotensin receptor type 1 (Homo sapiens), P30989; NTR1-U2OS beta-arrestin-GFP spot imaging, agonist mode; activation, % at 20 µM; 330,000 compounds, 0.17% hits; AID 493036, 2011;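 active = activation at or above 40% of the spot to cytoplasm intensity ratio, with at least 20 cells analyzed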
Target sequence (P30989 whole entry, looked up): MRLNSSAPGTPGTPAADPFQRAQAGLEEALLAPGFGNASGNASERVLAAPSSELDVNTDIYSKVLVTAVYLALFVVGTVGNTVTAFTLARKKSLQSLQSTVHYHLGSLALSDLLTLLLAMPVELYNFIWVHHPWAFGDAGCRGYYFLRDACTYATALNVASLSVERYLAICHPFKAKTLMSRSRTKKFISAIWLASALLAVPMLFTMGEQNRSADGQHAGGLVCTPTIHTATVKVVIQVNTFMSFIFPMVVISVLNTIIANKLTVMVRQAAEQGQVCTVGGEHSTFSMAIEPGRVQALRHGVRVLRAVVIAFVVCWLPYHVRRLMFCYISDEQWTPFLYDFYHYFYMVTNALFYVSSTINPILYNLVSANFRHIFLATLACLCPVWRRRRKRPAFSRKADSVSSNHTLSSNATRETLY
MC4R antagonist = MC4R antagonists of cAMP signaling, primary screen, cell-based, TR-FRET, antagonist arm of biased-ligand search; MC4R-expressing cells, MTII-stimulated cAMP, LANCE TR-FRET; inhibition, % at 6.5 µM; Melanocortin receptor 4 (Homo sapiens), P32245; 360,000 compounds, 0.48% hits; AID 540295, 2011;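 active = inhibition above its plate's cutoff, the mean of tested wells on that plate plus 3 SD, cut at about 29% in these data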
Target sequence (P32245 whole entry, looked up): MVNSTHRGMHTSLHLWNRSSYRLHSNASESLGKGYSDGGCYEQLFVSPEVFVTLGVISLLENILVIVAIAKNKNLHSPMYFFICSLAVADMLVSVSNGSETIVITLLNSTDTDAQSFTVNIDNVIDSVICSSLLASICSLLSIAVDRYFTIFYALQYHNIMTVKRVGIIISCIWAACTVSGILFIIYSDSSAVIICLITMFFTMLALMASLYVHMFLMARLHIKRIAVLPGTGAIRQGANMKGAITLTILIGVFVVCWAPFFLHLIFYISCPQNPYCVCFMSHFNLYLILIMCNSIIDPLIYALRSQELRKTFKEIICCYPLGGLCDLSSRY
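System: U2OS-MC4R stable cell line; Technique: Eu-cAMP/anti-cAMP TR-FRET, emission 671 nm; Repeats: single well per compound; Also added: Melanotan II; Dosing: one concentration, 6.5 µM nominal; Schedule: 30-min compound, 1-h challenge, 1-h detection, room temperature.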
MC4R barr agon = MC4R agonists recruiting beta-arrestin, primary screen, cell-based, luminescence, agonist arm of biased-ligand search; Melanocortin receptor 4 (Homo sapiens), P32245; U2OS MC4R beta-arrestin complementation; percent of melanotan II response, DMSO zero; activation, % at 8.9 µM; 360,000 compounds, 0.98% hits; AID 540308, 2011;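 active = activation above a per-plate cutoff, the mean activation of sample wells on that plate plus 3 SD, cut at about 8% in these data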
MC4R barr ag = MC4R beta-arrestin agonists, retest, confirmation, cell-based, luminescence, U2OS; shares compounds with MC4R barr agon; U2OS MC4R beta-arrestin recruitment; scaled DMSO 0%, Melanotan II 100%; activation, % at 8.9 µM; 2,400 compounds, 31% hits; AID 602192, 2012;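 active = mean activation across replicates above the hit cutoff set in the earlier primary screen, cut at about 8% in these data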
MOR-DOR barr ag = agonists of MOR-DOR heterodimerization, counter-screen for MC4R biased agonist project, cell-based, luminescence. shares compounds with MC4R barr agon. U2OS PathHunter beta-arrestin, beta-gal luminescence; percent of deltorphin B response, DMSO zero. activation, % at 9.2 µM. 2,400 compounds, 5.8% hits;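 active = mean activation across replicates exceeds the hit threshold derived in the earlier primary screen, cut at about 18% in these data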
Large screens that a line does not name were inactive (follow-up assays come after a bar, where shown). Most compounds without a hit are left out; they make up all but 2.5% or so of the library.

CN(C)c1ccc(C(=O)/C=C/c2cccnc2)cc1	none
Cc1ccccc1NC(=O)COC(=O)COc1ccc2ccc(=O)oc2c1	none (no result: A1 inh, NTR1 agonist)
O=C(CNC(=O)c1ccc(Br)o1)Nc1cccc(-c2cnc3ccccc3n2)c1	MC4R barr agon 16 | MC4R barr ag inactive | MOR-DOR barr ag inactive
Oc1ccc(-c2csc(Nc3ncccn3)n2)c(O)c1	none
CN=C1S/C(=C/c2cc(C)n(-c3ccc(Cl)cc3F)c2C)C(=O)N1C	none (no result: A1 inh, Granule exo inh, NTR1 agonist, MC4R antagonist, MC4R barr agon)
COc1cc(/C=N/NC(=S)NC2CC3C=CC2C3)cc(OC)c1OC (stereo unspecified)	none
CC(=O)Nc1cc(-c2ccc(C(=O)N3CCOCC3)cc2)cn2c(-c3ccccc3)cnc12	MC4R barr agon 25 (no result: A1 inh, NTR1 agonist) | MC4R barr ag 19 | MOR-DOR barr ag inactive
COC(=O)[C@]12C[C@H](CC(=O)NCCc3ccccc3OC)C(=O)N(CCc3ccc(OC)c(OC)c3)C1=C[C@H](C(C)(C)C)O[C@@H]2C	none (no result: A1 inh, Granule exo inh, NTR1 agonist, MC4R antagonist, MC4R barr agon)
O=C(NC1CCSc2ccccc21)c1ccc(C(F)(F)F)cc1 (stereo unspecified)	MC4R barr agon 9.7 | MC4R barr ag inactive | MOR-DOR barr ag inactive
Cc1occc1-c1nnc(SCC(=O)Nc2nc(C(C)(C)C)cs2)o1	MC4R barr agon 12 | MC4R barr ag inactive | MOR-DOR barr ag inactive
c1cc2ccc3ccc(-n4cnnn4)c4ccc(c1)c2c34	MC4R barr agon 31 | MC4R barr ag inactive | MOR-DOR barr ag inactive
CN(C)c1cc[n+](/C(C(=S)Nc2ccc(SC(F)F)cc2)=C(/[O-])c2ccccc2)cc1	none
Cc1cccc(C(=O)NCC(=O)OCC(=O)NCCNC(=O)COC(=O)CNC(=O)c2cccc(C)c2)c1	none
COc1ccc(C(=O)Nc2ccccc2-c2nnn(CC(=O)NCc3ccco3)n2)cc1	MC4R barr agon 11 | MC4R barr ag 10 | MOR-DOR barr ag inactive
COc1cccc(C(=O)Nc2ccc(NC(=O)c3cc4ccccc4o3)c(OC)c2)c1	MC4R barr agon 10 | MC4R barr ag inactive | MOR-DOR barr ag inactive
COc1cc(C(NC(=O)C(F)(F)F)C2CCCC=C2c2ccccc2)cc(OC)c1OC (stereo unspecified)	none (no result: A1 inh, Granule exo inh, NTR1 agonist, MC4R antagonist, MC4R barr agon)
CC(=O)Nc1cc(-c2ccccc2)cn2c(-c3cccc(C(C)=O)c3)cnc12	MC4R barr agon 21 (no result: A1 inh, NTR1 agonist) | MC4R barr ag 20 | MOR-DOR barr ag inactive
C[C@H]1COc2cc(Br)ccc2S(=O)(=O)N1Cc1cn(CCC2OCCO2)nn1	none (no result: A1 inh, Granule exo inh, NTR1 agonist, MC4R antagonist, MC4R barr agon)
Cc1ccc(SC[C@H](CC(C)C)N2CCN(CCc3ccccc3)CCC2=O)cc1	none (no result: A1 inh)
COc1ccc(NC(=O)c2cc3c(Cl)nc4ccccc4c3s2)cc1OC	MC4R barr agon 11 | MC4R barr ag inactive | MOR-DOR barr ag inactive
O=C(Nc1nnc([C@@H]2C[C@H](O)[C@@H](CO)O2)s1)Nc1cccc2c1CCCC2	none (no result: A1 inh, NTR1 agonist)
Cc1cc(NC(=O)c2cncc(Br)c2)ccc1NC(=O)c1cc2ccccc2o1	MC4R barr agon 10 | MC4R barr ag 17 | MOR-DOR barr ag inactive
CC1CC(C)CN(S(=O)(=O)c2cccc3cccnc23)C1 (stereo unspecified)	none
CCCc1cnc(Nc2nc(C(N)Cc3ccc(C(F)(F)F)cc3)cs2)nc1 (stereo unspecified)	MC4R barr agon 15 (no result: A1 inh, NTR1 agonist) | MC4R barr ag 14 | MOR-DOR barr ag inactive
CC(=O)Nc1cc(-c2cccc(N)c2)cn2c(-c3ccccc3)cnc12	MC4R barr agon 12 (no result: A1 inh, NTR1 agonist) | MC4R barr ag inactive | MOR-DOR barr ag inactive
Cc1ccc(SCc2ccc(C(=O)Nc3cccc([N+](=O)[O-])c3C)cc2)cc1	MC4R barr agon 23 | MC4R barr ag inactive | MOR-DOR barr ag inactive
Cc1cccc(C(=O)Nc2ccc(O)c3c(=O)cc(-c4ccccc4Cl)oc23)c1	MC4R barr agon 17 | MC4R barr ag inactive | MOR-DOR barr ag inactive
CN1CC(=O)N2[C@@H](C[C@]3(c4c[nH]c5ccccc45)c4ccccc4N(S(=O)(=O)c4ccccc4)[C@H]23)C1=O	none (no result: A1 inh, Granule exo inh, NTR1 agonist, MC4R antagonist, MC4R barr agon)
Cc1c(C(=O)O)sc(S(=O)(=O)N2CCN(C(=O)Cc3ccc(F)cc3)CC2)c1C(=O)O	none
CCC(=O)Nc1sc(C(=O)Nc2ccccc2OC)c(C)c1C(=O)OC	MC4R barr agon 11 | MC4R barr ag inactive | MOR-DOR barr ag inactive
Clc1ccc([C@H]2OC[C@@]3(CNCC4CC4)CS[C@H](c4ccc(Cl)cc4)N23)cc1	none (no result: A1 inh, Granule exo inh, NTR1 agonist, MC4R antagonist, MC4R barr agon)
O=[N+]([O-])c1ccc(Cn2ccc3ccc(-c4ccc5ccn(Cc6ccccc6)c5c4)cc32)cc1	none (no result: A1 inh, Granule exo inh, NTR1 agonist, MC4R antagonist, MC4R barr agon)
COc1c(F)c(F)c(C(=O)Nc2ccc(N3CCN(Cc4ccccc4)CC3)cc2)c(F)c1F	MC4R barr agon 11 | MC4R barr ag inactive | MOR-DOR barr ag inactive
Cc1c(CCOC(=O)CC23CC4CC(CC(C)(C4)C2)C3)sc[n+]1CC(=O)c1ccccc1	Granule exo inh 97, MC4R barr agon 9.8 | MC4R barr ag 20 | MOR-DOR barr ag inactive
CC1CCN(S(=O)(=O)c2ccc(C(=O)OCc3ccc4c(c3)OCO4)cc2)CC1	MC4R barr agon 12 | MC4R barr ag inactive | MOR-DOR barr ag inactive
Fc1ccc(CSc2ccc(-c3ccc4c(c3)OCO4)nn2)cc1	MC4R barr agon 11 | MC4R barr ag inactive | MOR-DOR barr ag inactive
O=C(CCCCCn1c(=S)[nH]c2ccc(N3CCOCC3)cc2c1=O)NCc1ccc(Cl)cc1	MC4R barr agon 10 | MC4R barr ag inactive | MOR-DOR barr ag inactive
Nc1ccc(S(=O)(=O)Nc2nccc(/C=C/c3ccc(Cl)cc3)n2)cc1	MC4R barr agon 21 | MC4R barr ag inactive | MOR-DOR barr ag inactive
CCNC(=O)N(C)[C@H]1C[C@H]2c3[nH]c4c(-c5cccc(C)c5)cccc4c3CCN2C(=O)[C@H]1[C@H](C)O	none (no result: A1 inh, Granule exo inh, NTR1 agonist, MC4R antagonist, MC4R barr agon)
CC(=O)N1c2ccc(S(=O)(=O)NCC3CCC(C(=O)N4CCC(C)CC4)CC3)cc2CC1C (stereo unspecified)	none
CCc1ccc(NC(=O)Cn2cc([N+](=O)[O-])nc2C)cc1	none
O=C(COC(=O)c1ccccc1Nc1ccccc1)NCc1ccccc1	MC4R barr agon 25 | MC4R barr ag inactive | MOR-DOR barr ag inactive
